# Measurements from ChEMBL document CHEMBL3407388, “Synthesis, anticancer activity and molecular docking studies on a series of heterocyclic trans-cyanocombretastatin analogues as antitubulin agents” (2015).
# Key:
# Type in all cases: functional
# [1] = tested on: SF-268; assay: Cytotoxicity against human SF268 cells assessed as growth inhibition after 48 hrs by SRB assay; conditions: SF-268, 48 h
# Procedure, shortened: (§1)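 NCI 60-cell panel; compounds passing a single-dose screen (10−5 M, 48 h) were tested at five 10-fold dilutions (10−4 to 10−8 M) with 48 h drug exposure. GI50 is the molar concentration giving 50% reduction in net cell growth relative to cell numbers on day 0.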
# [2] = tested on: DU-145; assay: Cytotoxicity against human DU145 cells assessed as growth inhibition after 48 hrs by SRB assay; conditions: DU-145, 48 h; procedure, shortened: as §1
# [3] = tested on: SW-620; assay: Cytotoxicity against human SW620 cells assessed as growth inhibition after 48 hrs by SRB assay; conditions: SW-620, 48 h
# [4] = tested on: NCI-H226; assay: Cytotoxicity against human NCI-H226 cells assessed as growth inhibition after 48 hrs by SRB assay; conditions: NCI-H226, 48 h; procedure, shortened: as §1
# [5] = tested on: MOLT-4; assay: Cytotoxicity against human MOLT4 cells assessed as growth inhibition after 48 hrs by SRB assay; conditions: MOLT-4, 48 h; procedure, shortened: as §1
# [6] = tested on: MCF7; assay: Cytotoxicity against human MCF7 cells assessed as growth inhibition after 48 hrs by SRB assay; conditions: MCF7, 48 h; procedure, shortened: as §1
# [7] = Cytotoxicity against human Hs578T cells assessed as growth inhibition after 48 hrs by SRB assay; conditions: Hs-578T; procedure, shortened: as §1
# [8] = Cytotoxicity against human HCT15 cells assessed as growth inhibition after 48 hrs by SRB assay; conditions: HCT-15, 48 h; procedure, shortened: as §1
# [9] = tested on: KM12; assay: Cytotoxicity against human KM12 cells assessed as growth inhibition after 48 hrs by SRB assay; conditions: KM12, 48 h; procedure, shortened: as §1
# [10] = tested on: MDA-MB-435; assay: Cytotoxicity against human MDA-MB-435 cells assessed as growth inhibition after 48 hrs by SRB assay; conditions: MDA-MB-435, 48 h; procedure, shortened: as §1
# [11] = tested on: RXF 393; assay: Cytotoxicity against human RXF393 cells assessed as growth inhibition after 48 hrs by SRB assay; conditions: RXF 393, 48 h; procedure, shortened: as §1
# [12] = Cytotoxicity against human HCT116 cells assessed as growth inhibition after 48 hrs by SRB assay; conditions: HCT-116, 48 h; procedure, shortened: as §1
# [13] = tested on: COLO 205; assay: Cytotoxicity against human COLO205 cells assessed as growth inhibition after 48 hrs by SRB assay; conditions: COLO 205, 48 h; procedure, shortened: as §1
# [14] = tested on: TK-10; assay: Cytotoxicity against human TK10 cells assessed as growth inhibition after 48 hrs by SRB assay; conditions: TK-10, 48 h
# [15] = tested on: MDA-MB-231; assay: Cytotoxicity against human MDA-MB-231 cells assessed as growth inhibition after 48 hrs by SRB assay; conditions: MDA-MB-231, 48 h; procedure, shortened: as §1
# [16] = tested on: HL-60(TB); assay: Cytotoxicity against human HL-60(TB) cells assessed as growth inhibition after 48 hrs by SRB assay; conditions: HL-60, 48 h
# Procedure, shortened: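 NCI 60-cell panel, leukemia subpanel. Five-dose screen at 10-fold dilutions from 10−4 to 10−8 M with 48 h drug exposure. GI50 is the molar concentration giving 50% reduction in net cell growth compared with cell numbers on day 0.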
# [17] = Cytotoxicity against human PC3 cells assessed as growth inhibition after 48 hrs by SRB assay; conditions: PC-3, 48 h; procedure, shortened: as §1
# [18] = tested on: K562; assay: Cytotoxicity against human K562 cells assessed as growth inhibition after 48 hrs by SRB assay; conditions: K562, 48 h; procedure, shortened: as §1
# [19] = Cytotoxicity against human OVCAR3 cells assessed as growth inhibition after 48 hrs by SRB assay; conditions: OVCAR-3, 48 h; procedure, shortened: as §1
# [20] = tested on: NCI-H460; assay: Cytotoxicity against human NCI-H460 cells assessed as growth inhibition after 48 hrs by SRB assay; conditions: NCI-H460, 48 h; procedure, shortened: as §1
# [21] = tested on: 786-0; assay: Cytotoxicity against human 786-0 cells assessed as growth inhibition after 48 hrs by SRB assay; conditions: 786-0, 48 h; procedure, shortened: as §1
# [22] = Cytotoxicity against human OVCAR4 cells assessed as growth inhibition after 48 hrs by SRB assay; conditions: OVCAR-4, 48 h; procedure, shortened: as §1
# [23] = Cytotoxicity against human NCI-ADR-RES cells assessed as growth inhibition after 48 hrs by SRB assay; procedure, shortened: as §1
# [24] = tested on: LOX IMVI; assay: Cytotoxicity against human LOXIMVI cells assessed as growth inhibition after 48 hrs by SRB assay; procedure, shortened: as §1
# [25] = tested on: HCC 2998; assay: Cytotoxicity against human HCC2998 cells assessed as growth inhibition after 48 hrs by SRB assay; conditions: HCC 2998, 48 h; procedure, shortened: as §1
# [26] = tested on: SNB-75; assay: Cytotoxicity against human SNB75 cells assessed as growth inhibition after 48 hrs by SRB assay; conditions: SNB-75, 48 h
# [27] = tested on: HT-29; assay: Cytotoxicity against human HT-29 cells assessed as growth inhibition after 48 hrs by SRB assay; conditions: HT-29, 48 h; procedure, shortened: as §1
# [28] = tested on: RPMI-8226; assay: Cytotoxicity against human RPMI8226 cells assessed as growth inhibition after 48 hrs by SRB assay; conditions: RPMI-8226, 48 h; procedure, shortened: as §1
# [29] = tested on: SK-MEL-5; assay: Cytotoxicity against human SK-MEL-5 cells assessed as growth inhibition after 48 hrs by SRB assay; conditions: SK-MEL-5, 48 h; procedure, shortened: as §1
# [30] = Cytotoxicity against human OVCAR5 cells assessed as growth inhibition after 48 hrs by SRB assay; conditions: OVCAR-5, 48 h; procedure, shortened: as §1
# [31] = tested on: BT-549; assay: Cytotoxicity against human BT549 cells assessed as growth inhibition after 48 hrs by SRB assay; conditions: BT-549, 48 h; procedure, shortened: as §1
# [32] = Cytotoxicity against human UACC62 cells assessed as growth inhibition after 48 hrs by SRB assay; conditions: UACC-62, 48 h
# [33] = tested on: SNB-19; assay: Cytotoxicity against human SNB19 cells assessed as growth inhibition after 48 hrs by SRB assay; conditions: SNB-19, 48 h; procedure, shortened: as §1
# [34] = tested on: SN12C; assay: Cytotoxicity against human SN12C cells assessed as growth inhibition after 48 hrs by SRB assay; procedure, shortened: as §1
# [35] = Cytotoxicity against human UO31 cells assessed as growth inhibition after 48 hrs by SRB assay; conditions: UO-31, 48 h
# [36] = Cytotoxicity against human OVCAR8 cells assessed as growth inhibition after 48 hrs by SRB assay; conditions: OVCAR-8, 48 h; procedure, shortened: as §1
# [37] = tested on: M14; assay: Cytotoxicity against human M14 cells assessed as growth inhibition after 48 hrs by SRB assay; conditions: M14, 48 h; procedure, shortened: as §1
# [38] = tested on: CAKI-1; assay: Cytotoxicity against human Caki1 cells assessed as growth inhibition after 48 hrs by SRB assay; conditions: CAKI-1, 48 h; procedure, shortened: as §1
# [39] = tested on: IGROV-1; assay: Cytotoxicity against human IGROV1 cells assessed as growth inhibition after 48 hrs by SRB assay; conditions: IGROV-1, 48 h; procedure, shortened: as §1
# [40] = tested on: SK-OV-3; assay: Cytotoxicity against human SKOV3 cells assessed as growth inhibition after 48 hrs by SRB assay; conditions: SK-OV-3, 48 h; procedure, shortened: as §1
# [41] = tested on: A498; assay: Cytotoxicity against human A498 cells assessed as growth inhibition after 48 hrs by SRB assay; conditions: A498, 48 h; procedure, shortened: as §1
# [42] = tested on: SF-295; assay: Cytotoxicity against human SF295 cells assessed as growth inhibition after 48 hrs by SRB assay; conditions: SF-295, 48 h; procedure, shortened: as §1
# [43] = tested on: U-251; assay: Cytotoxicity against human U251 cells assessed as growth inhibition after 48 hrs by SRB assay; conditions: U-251, 48 h
smiles,measurement,setting,value
COc1cc(OC)cc(/C(C#N)=C/c2nc3ccccc3s2)c1,GI50,[1],3.09 µM
same,GI50,[2],1.07 µM
same,GI50,[3],0.343 µM
same,GI50,[4],4.11 µM
same,GI50,[5],3.38 µM
same,GI50,[6],0.399 µM
same,GI50,[7],2.01 µM
same,GI50,[8],0.414 µM
same,GI50,[9],2.01 µM
same,GI50,[10],0.199 µM
same,GI50,[11],0.551 µM
same,GI50,[12],0.404 µM
same,GI50,[13],0.574 µM
same,GI50,[14],2.78 µM
same,GI50,[15],6.74 µM
same,GI50,[16],0.345 µM
same,GI50,[17],2.74 µM
same,GI50,[18],0.333 µM
same,GI50,[19],0.285 µM
same,GI50,[20],2.86 µM
same,GI50,[21],2.44 µM
same,GI50,[22],> 10 µM
same,GI50,[23],1.47 µM
same,GI50,[24],1.84 µM
same,GI50,[25],8.39 µM
same,GI50,[26],2.13 µM
same,GI50,[27],0.438 µM
same,GI50,[28],2.29 µM
same,GI50,[29],1.37 µM
same,GI50,[30],4.85 µM
same,GI50,[31],3.45 µM
same,GI50,[32],0.755 µM
same,GI50,[33],> 10 µM
same,GI50,[34],4.68 µM
same,GI50,[35],0.679 µM
same,GI50,[36],3.13 µM
same,GI50,[37],1.21 µM
same,GI50,[38],0.482 µM
same,GI50,[39],0.706 µM
same,GI50,[40],1.79 µM
same,GI50,[41],0.417 µM
same,GI50,[42],2.46 µM
same,GI50,[43],1.91 µM
